Measured values published in ChEMBL document CHEMBL4007456, “Heterocyclyl Tetracyclines. 1. 7-Trifluoromethyl-8-Pyrrolidinyltetracyclines: Potent, Broad Spectrum Antibacterial Agents with Enhanced Activity against Pseudomonas aeruginosa” (2017).
Converted amounts (≈) assume the structure as drawn.

Legend:
Type in all cases: functional
Klebsiella pneumoniae [1] = assay: Antibacterial activity against gram-negative Klebsiella pneumoniae KP194 by CLSI method
How it was run: (§1)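 Broth microdilution MIC per CLSI in cation-adjusted Mueller Hinton broth, prepared fresh and held at 4 °C. Defibrinated horse blood added where appropriate. Compounds serially diluted in sterile deionized water. Strains from ATCC unless otherwise noted. Runs accepted when comparator antibiotics fell within QC ranges for ATCC quality control strains.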

Staphylococcus aureus [2] = assay: Antibacterial activity against gram-positive Staphylococcus aureus SA161 harboring tet(M) by CLSI method
How it was run: (§2)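 CLSI broth microdilution MIC in fresh cation-adjusted Mueller Hinton broth, supplemented with defibrinated horse blood where appropriate. Compounds serially diluted in sterile deionized water. Runs accepted when comparator antibiotics against ATCC quality-control strains fell within recommended ranges.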

Escherichia coli [3] = assay: Antibacterial activity against gram-negative Escherichia coli EC107 by CLSI method; how it was run: as §1
Escherichia coli [4] = assay: Antibacterial activity against gram-negative Escherichia coli EC155 harboring tet(A) by CLSI method; how it was run: as §2
Enterococcus faecalis [5] = assay: Antibacterial activity against gram-positive Enterococcus faecalis EF159 harboring tet(M) by CLSI method; how it was run: as §2
[6] = system: Stenotrophomonas maltophilia; assay: Antibacterial activity against gram-negative Stenotrophomonas maltophilia SM256 by CLSI method; how it was run: as §1
Klebsiella pneumoniae [7] = assay: Antibacterial activity against gram-negative Klebsiella pneumoniae KP153 harboring tet(A) by CLSI method; how it was run: as §2
Streptococcus pneumoniae [8] = assay: Antibacterial activity against gram-positive Streptococcus pneumoniae SP193 by CLSI method; how it was run: as §1
Klebsiella pneumoniae [9] = assay: Antibacterial activity against gram-negative Klebsiella pneumoniae KP457 harboring blacTX-M-15 extended spectrum beta-lactamase gene by CLSI method; how it was run: as §2
Enterococcus faecalis [10] = assay: Antibacterial activity against gram-positive Enterococcus faecalis EFs327 harboring tet(M) by CLSI method; how it was run: as §2
Acinetobacter baumannii = assay: Antibacterial activity against gram-negative Acinetobacter baumannii AB250 by CLSI method; how it was run: as §1
Staphylococcus aureus [11] = assay: Antibacterial activity against gram-positive Staphylococcus aureus SA101 by CLSI method; how it was run: as §1
Enterobacter cloacae = assay: Antibacterial activity against gram-negative Enterobacter cloacae EC1603 harboring tet(A) by CLSI method; how it was run: as §2
Proteus mirabilis [12] = assay: Antibacterial activity against gram-negative Proteus mirabilis PM385 by CLSI method; how it was run: as §1
Pseudomonas aeruginosa [13] = assay: Antibacterial activity against gram-negative Pseudomonas aeruginosa PA555 by CLSI method; how it was run: as §1
Burkholderia cenocepacia = assay: Antibacterial activity against gram-negative Burkholderia cenocepacia BC240 by CLSI method
How it was run: (§3)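 Defibrinated horse blood added where appropriate. Compounds serially diluted in sterile deionized water. Strains from ATCC unless otherwise noted. Runs accepted when comparator antibiotics fell within QC ranges for ATCC quality control strains.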

Pseudomonas aeruginosa [14] = assay: Antibacterial activity against gram-negative Pseudomonas aeruginosa PA169 by CLSI method; how it was run: as §3
Proteus mirabilis [15] = assay: Antibacterial activity against gram-negative Proteus mirabilis PM122 by CLSI method; how it was run: as §3
Staphylococcus aureus [16] = assay: Antibacterial activity against gram-positive Staphylococcus aureus SA158 harboring tet(K) by CLSI method; how it was run: as §2
Streptococcus pneumoniae [17] = assay: Antibacterial activity against gram-positive Streptococcus pneumoniae SP160 harboring tet(M) by CLSI method; how it was run: as §2
Enterococcus faecium = assay: Antibacterial activity against gram-positive Enterococcus faecium EFm404 harboring tet(M) by CLSI method; how it was run: as §2
Pseudomonas aeruginosa [18] = assay: Antibacterial activity against Pseudomonas aeruginosa PA1145 in BALB/c mouse model of lung infection assessed as reduction in log10CFU per gram of lung at 40 mg/kg, iv bid administered 2 to 12 hrs of post-infection measured after 24 hrs relative to untreated control
How it was run: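 Female BALB/c mice, 18 to 20 g, infected intranasally under light anesthesia with ~ 2 x 10^7 CFU/mouse of P. aeruginosa PA1145 (cystic fibrosis isolate) in 0.05 mL. Treatment at 2 and 12 h post-infection, IV, or intranasally for tobramycin; n = 6 per group. Lungs harvested 24 h after treatment began, homogenized, plated on MacConkey medium, incubated overnight at 37 °C in 5% CO2. CFU per gram lung compared with T = 24 h untreated control.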

Pseudomonas aeruginosa [19] = assay: Antibacterial activity against Pseudomonas aeruginosa PA1145 in BALB/c mouse model of lung infection administered as iv bid for 2 to 12 hrs of post-infection measured after 24 hrs
How it was run: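 Female BALB/c mice (18–20 g) infected intranasally with ~2 x 10^7 CFU/mouse P. aeruginosa PA1145 (cystic fibrosis isolate) under light anesthesia. Dosing at 2 and 12 h post-infection, IV (compound, tigecycline, amikacin) or intranasal (tobramycin); n = 6 per group. Lungs harvested 24 h after treatment start, homogenized, plated on MacConkey agar, 37 °C overnight; CFU/g lung; Mann-Whitney vs T = 0 h or 24 h controls.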

Structure (SMILES)	MIC (Klebsiella pneumoniae [1]) [µg/mL]	MIC (Staphylococcus aureus [2]) [µg/mL]	MIC (Escherichia coli [3]) [µg/mL]	MIC (Escherichia coli [4]) [µg/mL]	MIC (Enterococcus faecalis [5]) [µg/mL]	MIC [6] [µg/mL]	MIC (Klebsiella pneumoniae [7]) [µg/mL]	MIC (Streptococcus pneumoniae [8]) [µg/mL]	MIC (Klebsiella pneumoniae [9]) [µg/mL]	MIC (Enterococcus faecalis [10]) [µg/mL]	MIC (Acinetobacter baumannii) [µg/mL]	MIC (Staphylococcus aureus [11]) [µg/mL]	MIC (Enterobacter cloacae) [µg/mL]	MIC (Proteus mirabilis [12]) [µg/mL]	MIC (Pseudomonas aeruginosa [13]) [µg/mL]	MIC (Burkholderia cenocepacia) [µg/mL]	MIC (Pseudomonas aeruginosa [14]) [µg/mL]	MIC (Proteus mirabilis [15]) [µg/mL]	MIC (Staphylococcus aureus [16]) [µg/mL]	MIC (Streptococcus pneumoniae [17]) [µg/mL]	further results
CN(C)[C@@H]1C(O)=C(C(N)=O)C(=O)[C@@]2(O)C(O)=C3C(=O)c4c(O)cccc4[C@@](C)(O)[C@H]3C[C@@H]12 [TETRACYCLINE]	16 (≈ 36 µM)	> 32	1 (≈ 2.25 µM)	> 32	> 32	16 (≈ 36 µM)	> 32	0.125 (≈ 0.281 µM)	8 (≈ 18 µM)	> 32	> 32	0.25 (≈ 0.563 µM)	> 32	> 32	> 32						
CN1CCCCCC1c1cc(O)c2c(c1Cl)C[C@H]1C[C@H]3[C@H](N(C)C)C(O)=C(C(N)=O)C(=O)[C@@]3(O)C(O)=C1C2=O (some centres not stated)	16 (≈ 28.6 µM)	2 (≈ 3.57 µM)	0.0625 (≈ 0.112 µM)	2 (≈ 3.57 µM)	2 (≈ 3.57 µM)	0.5 (≈ 0.893 µM)	1 (≈ 1.79 µM)	≤ 0.0156			2 (≈ 3.57 µM)	0.25 (≈ 0.446 µM)				8 (≈ 14.3 µM)	32 (≈ 57.1 µM)	4 (≈ 7.14 µM)	0.0313 (≈ 0.0559 µM)	0.5 (≈ 0.893 µM)	
CN1CCCCC1c1cc(O)c2c(c1Cl)C[C@H]1C[C@H]3[C@H](N(C)C)C(O)=C(C(N)=O)C(=O)[C@@]3(O)C(O)=C1C2=O (some centres not stated)	16 (≈ 29.3 µM)	4 (≈ 7.33 µM)	0.125 (≈ 0.229 µM)	1 (≈ 1.83 µM)	2 (≈ 3.66 µM)	1 (≈ 1.83 µM)	1 (≈ 1.83 µM)	≤ 0.0156			2 (≈ 3.66 µM)	0.25 (≈ 0.458 µM)				8 (≈ 14.7 µM)	32 (≈ 58.6 µM)	1 (≈ 1.83 µM)	0.0313 (≈ 0.0573 µM)	0.25 (≈ 0.458 µM)	
CN(C)[C@@H]1C(O)=C(C(N)=O)C(=O)[C@@]2(O)C(O)=C3C(=O)c4c(O)cc([C@H]5CCCN5)c(C(F)(F)F)c4C[C@H]3C[C@@H]12		16 (≈ 29 µM)	≤ 0.0156	2 (≈ 3.63 µM)		1 (≈ 1.81 µM)			0.125 (≈ 0.227 µM)	16 (≈ 29 µM)	2 (≈ 3.63 µM)	0.125 (≈ 0.227 µM)	8 (≈ 14.5 µM)	0.5 (≈ 0.907 µM)	8 (≈ 14.5 µM)	8 (≈ 14.5 µM)			0.0312 (≈ 0.0566 µM)	1 (≈ 1.81 µM)	MIC (Enterococcus faecium): 4 µg/mL (≈ 7.25 µM)
NCC[C@H](O)C(=O)N[C@@H]1C[C@H](N)[C@@H](O[C@H]2O[C@H](CN)[C@@H](O)[C@H](O)[C@H]2O)[C@H](O)[C@H]1O[C@H]1O[C@H](CO)[C@@H](O)[C@H](N)[C@H]1O [AMIKACIN]																					Activity (Pseudomonas aeruginosa [18]): 3.6 deltalog10CFU; MIC (Pseudomonas aeruginosa [19]): 4 µg/mL (≈ 6.83 µM)
CC1CCC(c2cc(O)c3c(c2C(F)(F)F)C[C@H]2C[C@H]4[C@H](N(C)C)C(O)=C(C(N)=O)C(=O)[C@@]4(O)C(O)=C2C3=O)N1C (some centres not stated)		1 (≈ 1.73 µM)	0.5 (≈ 0.863 µM)	2 (≈ 3.45 µM)		2 (≈ 3.45 µM)			8 (≈ 13.8 µM)	2 (≈ 3.45 µM)	2 (≈ 3.45 µM)	0.5 (≈ 0.863 µM)	16 (≈ 27.6 µM)	4 (≈ 6.9 µM)	> 32	8 (≈ 13.8 µM)			0.125 (≈ 0.216 µM)	0.0312 (≈ 0.0538 µM)	MIC (Enterococcus faecium): 1 µg/mL (≈ 1.73 µM)
